According to PMC3609526 (Diabetes Care, 2013):

Experiment: Euglycemic clamp study: pharmacodynamics by glucose infusion rate
Assay type: in vivo, human (type 1 diabetic patients)
Conditions: for GIR tmax50 (time to reach 50% of maximum GIR) / GIR tmax (time to reach maximum GIR): euglycemic clamp, 12 patients, mean ± SD
Procedure, shortened: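 Crossover design with a 5–21 d washout, in fasting C-peptide-negative patients. During a 3–7 h run-in, IV human insulin/glucose held plasma glucose at 5.5 ± 1.1 mmol/L, with insulin tapered off over the last hour. At time 0, a fast-acting insulin analogue was injected into abdominal s.c. fat. Variable 10% glucose then ran for 8 h. Arterialized venous glucose (arm warmed at 55°C) was measured every 5–10 min in duplicate, and GIR AUC was calculated.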

[1] = 9 × 2 IU dispersed s.c. boluses

In the case of insulin aspart, the “GIR tmax50 (time to reach 50% of maximum GIR)” value (1 × 18 IU single s.c. bolus) was 49 ± 16 min, the “GIR tmax (time to reach maximum GIR)” value (1 × 18 IU single s.c. bolus) was 127 ± 93 min and the “GIR tmax50 (time to reach 50% of maximum GIR)” value [1] was 38 ± 9 min. For the same substance, the “GIR tmax (time to reach maximum GIR)” value [1] was 68 ± 33 min and the “shortening of time to reach maximum GIR” value (9 × 2 IU vs. 1 × 18 IU) was about 50%.
